Activity data for one compound are collected here from ChEMBL document CHEMBL1152466, “Hepatitis B virus e antigen loss during adefovir dipivoxil therapy is associated with enhanced virus-specific CD4+ T-cell reactivity” (2008).

Experiment [1] relates to PBMC. Briefly: Increase in HBV-specific IP10 in HBcAg-stimulated human PBMC at 10 to 30 mg per day by ELISA. It is filed as functional, cell-based. Background: In an ELISA, binding on a coated surface is turned into a signal by an enzyme label.
Experiment [2] concerns PBMC. Briefly: Increase in HBV-specific IFN-gamma production in HBcAg-stimulated human PBMC assessed as INFgamma production index at 10 to 30 mg per day after 24 weeks by […]. The format is functional. A digest of the protocol:
(§1)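 PBMC at 3 × 10⁶/ml in RPMI with 10% human AB serum, cultured in quadruplicate for 6 days with or without rHBcAg (1 μg/ml). IFN-γ in cell-free supernatants (kept at −20°C) was measured by ELISA. Index = mean pg/ml IFN-γ of the four HBcAg-stimulated replicates divided by that of medium-only cultures, calculated at each protocol time point.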

Experiment [3] relates to PBMC. Briefly: Increase in HBV-specific IL2 level in HBcAg-stimulated human PBMC at 10 to 30 mg per day by ELISA. The format is functional, cell-based.
Experiment [4] concerns Hepatitis B virus. Briefly: Antiviral activity against HBV infected in human assessed as reduction in serum viral DNA level at 10 to 30 mg per day after 48 weeks. It is filed as functional.
Experiment [5] deals with PBMC. Nature of the experiment: Increase in HBV-specific IFN-gamma production in HBcAg-stimulated human PBMC assessed as INFgamma production index at 10 to 30 mg per day after 4 weeks […]. The format is functional. A digest of the protocol: as §1
Experiment [6] deals with PBMC. Briefly: Increase in HBV-specific IFN-gamma production in HBcAg-stimulated human PBMC assessed as INFgamma production index at 10 to 30 mg per day after 16 weeks […]. It is filed as functional. Summed up: as §1
The species entered for experiment [7] is Homo sapiens. Briefly: Serum IL10 level in human at baseline at 10 to 30 mg per day by cytometric bead array.
Experiment [8] has as its system PBMC. Briefly: Increase in HBV-specific IFN-gamma production in HBcAg-stimulated human PBMC assessed as INFgamma production index at 10 to 30 mg per day after 48 weeks by […]. It is filed as functional. Summed up:
as §1

Experiment [9] is filed under the species Homo sapiens. Nature of the experiment: Increase in HBV-specific IFN-gamma-producing CD4+ cell proliferation in patients with […] chronic hepatitis B assessed as [3H]thymidine incorporation after 48 weeks by beta counting relative to baseline. It is filed as functional, organism-based. A digest of the protocol: (§2)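 Freshly isolated patient PBMC (density gradient) at 2 × 10⁶/ml in RPMI with 10% human AB serum. rHBcAg (1 μg/ml) was added to quadruplicate wells, with tetanus toxoid (0.5 μg/ml) and phytohemagglutinin (1 μg/ml) as controls. After 6 days, 0.5 μCi/well [³H]thymidine pulse and beta counting. Stimulation index = mean cpm antigen/medium. The positive cutoff was mean + 3 SD of 15–20 controls per center.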
A general note: Uptake of a labelled nucleoside into DNA is a usual measure of proliferation.

In experiment [10] the test system is PBMC. Nature of the experiment: Increase in HBV-specific IFN-gamma production in HBcAg-stimulated human PBMC assessed as INFgamma production index at 10 to 30 mg per day after 40 weeks by […]. The format is functional. A digest of the protocol: as §1
Experiment [11] is filed under the species Homo sapiens. Nature of the experiment: Increase in HBV-specific IFN-gamma-producing CD4+ cell proliferation in patients with […] chronic hepatitis B assessed as [3H]thymidine incorporation after 40 weeks by beta counting relative to baseline. It is filed as functional, organism-based. Summed up:
as §2

Experiment [12] deals with PBMC. Nature of the experiment: Increase in HBV-specific IL12p70 level in HBcAg-stimulated human PBMC at 10 to 30 mg per day by ELISA. It is filed as functional, cell-based.
The species named for experiment [13] is Homo sapiens. Briefly: Increase in HBV-specific IFN-gamma-producing CD4+ cell proliferation in patients with […] chronic hepatitis B assessed as [3H]thymidine incorporation after 16 weeks by beta counting relative to baseline. The format is functional, organism-based. Summed up: as §2
Experiment [14] relates to PBMC. Briefly: Increase in HBV-specific IL5 level in HBcAg-stimulated human PBMC at 10 to 30 mg per day by ELISA. The format is functional, cell-based.
Experiment [15] relates to PBMC. Nature of the experiment: Increase in HBV-specific IFN-gamma production in HBcAg-stimulated human PBMC assessed as INFgamma production index at 10 to 30 mg per day after 8 weeks by […]. It is filed as functional. Summed up:
as §1

The subject of experiment [16] is PBMC. Briefly: Increase in HBV-specific Fas ligand level in HBcAg-stimulated human PBMC at 10 to 30 mg per day by ELISA. The format is functional, cell-based.
Experiment [17] has as its system Hepatitis B virus. Briefly: Antiviral activity against HBV infected patients assessed as ALT level at 10 to 30 mg per day after 48 weeks […]. It is filed as functional.
The test system of experiment [18] is PBMC. Briefly: Increase in HBV-specific IL8 in HBcAg-stimulated human PBMC at 10 to 30 mg per day by ELISA. It is filed as functional, cell-based.
For experiment [19], the species on record is Homo sapiens. Briefly: Increase in HBV-specific IFN-gamma-producing CD4+ cell proliferation in patients with […] chronic hepatitis B assessed as [3H]thymidine incorporation by beta counting relative to baseline. The format is functional. Summed up:
as §2

Active and inactive are the calls of the source.

Take `CC(C)(C)C(=O)OCOP(=O)(COCCn1cnc2c(N)ncnc21)OCOC(=O)C(C)(C)C` [ADEFOVIR DIPIVOXIL]: the result in experiment [1], in [9], in experiment [11], in [13] and in [18] was Active. The Activity in experiment [2] is 26.3; in experiment [4], -5.3 log10CFU/ml; in experiment [5], 58.9; in [6], 63.9; in experiment [7], 32 pg/mL; in experiment [8] it was 18. In addition, the Activity in [10] came to 61.5; in experiment [15] it was 184.3; in [17], 35 IU/ml; in experiment [19], 15%. The result in experiment [3], in experiment [12], in experiment [14] and in experiment [16] was inactive.
